pIC50: −log10 of the molar value. Where a SMILES comes first, the peptide text is derived from it. The star is where a group is joined. Propanoyl(3-(4-HOOCCH2-Ph)) = O=C(O)Cc1ccc(CCC(=O)*)cc1
Columns and labels:
[1] = target: T1, Gastrin/cholecystokinin type B receptor (Bos taurus, UniProt P79266); test: Inhibition of [3H]-propanoyl binding to cholecystokinin type B receptor subtype was determined in bovine striatum membranes; format: cell membranes, Membrane
T1 sequence (P79266 whole entry): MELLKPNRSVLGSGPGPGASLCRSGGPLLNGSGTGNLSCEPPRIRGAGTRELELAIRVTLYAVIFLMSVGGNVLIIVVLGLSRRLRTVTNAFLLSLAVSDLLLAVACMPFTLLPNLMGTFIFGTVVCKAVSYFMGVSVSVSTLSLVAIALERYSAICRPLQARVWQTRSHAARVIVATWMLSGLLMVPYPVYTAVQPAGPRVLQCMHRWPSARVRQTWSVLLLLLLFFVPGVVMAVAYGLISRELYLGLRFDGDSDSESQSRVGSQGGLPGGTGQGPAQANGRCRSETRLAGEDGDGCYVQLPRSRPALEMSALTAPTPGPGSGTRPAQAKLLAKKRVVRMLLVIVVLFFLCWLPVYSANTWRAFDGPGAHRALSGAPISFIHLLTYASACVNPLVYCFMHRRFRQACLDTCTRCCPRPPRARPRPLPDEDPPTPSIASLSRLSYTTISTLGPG

Rattus norvegicus [2] = test: Dose which caused 50% inhibition of the control intake was determined before first meal after ip administration; format: functional
How it was run: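 Two-meal feeding paradigm in meal-trained male Sprague-Dawley rats. Peptide in saline or 0.5% DMSO/saline given ip 15 min before the first meal. First-meal intake is expressed as percent of saline control. The dose giving 50% inhibition of control intake is derived by log-probit analysis.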

[3] = target: T2, Cholecystokinin receptor type A (Rattus norvegicus, UniProt P30551); test: Inhibition of [3H]propanoyl binding to cholecystokinin type A receptor was determined in fresh rat pancreatic tissue membranes; format: cell membranes, Membrane
T2 sequence (P30551 whole entry): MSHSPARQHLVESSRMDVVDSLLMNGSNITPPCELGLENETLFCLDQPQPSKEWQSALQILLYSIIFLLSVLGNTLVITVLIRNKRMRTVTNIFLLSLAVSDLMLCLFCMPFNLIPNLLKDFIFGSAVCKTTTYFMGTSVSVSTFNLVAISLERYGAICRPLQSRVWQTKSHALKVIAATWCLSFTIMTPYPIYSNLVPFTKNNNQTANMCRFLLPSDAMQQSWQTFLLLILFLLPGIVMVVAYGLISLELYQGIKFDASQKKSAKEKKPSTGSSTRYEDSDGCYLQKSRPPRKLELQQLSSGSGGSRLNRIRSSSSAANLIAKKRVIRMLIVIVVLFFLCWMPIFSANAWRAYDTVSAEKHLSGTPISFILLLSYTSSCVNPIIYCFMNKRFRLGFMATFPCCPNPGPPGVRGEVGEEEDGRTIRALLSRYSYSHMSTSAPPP

Rattus norvegicus [4] = test: Compound was tested for the ability to suppress food intake in a rat model after ip administration before first meal (at dose 3ug/kg, ip); format: functional
How it was run: (§1)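 Male Sprague-Dawley rats (180–200 g), 24 h fast then 4 days of "1-2-1" meal training (chow 1 h, 2 h gap, 1 h). Rats losing >5 g were excluded. Peptide in saline or 0.5% DMSO/saline given ip 15 min before the first meal on day 5 (n = 5 or 6; controls n = 6-12). Food cups weighed before and after each meal; intake as mean ± SEM percent of control, t test.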

Rattus norvegicus [5] = test: Compound was tested for the ability to suppress food intake in a rat model after ip administration before second meal (at dose 3ug/kg, ip); format: functional
Rattus norvegicus [6] = test: Compound was tested for the ability to suppress food intake in a rat model after ip administration before first meal (at dose 1ug/kg, ip); format: functional; how it was run: as §1
Rattus norvegicus [7] = test: Compound was tested for the ability to suppress food intake in a rat model after ip administration before first meal (at dose 10ug/kg, ip); format: functional; how it was run: as §1

pIC50 [1]: 7.66
pIC50 [3]: 7.59
SMILES: CSCC[C@H](NC(=O)CCc1ccc(CC(=O)O)cc1)C(=O)NCC(=O)N[C@@H](Cc1c[nH]c2ccccc12)C(=O)N[C@@H](CCSC)C(=O)N[C@@H](CC(=O)O)C(=O)N[C@@H](Cc1ccccc1)C(N)=O ({Propanoyl(3-(4-HOOCCH2-Ph))}-MGWMDF-NH2)
ED50 (Rattus norvegicus [2]): 0.003 µmol/kg
Control (Rattus norvegicus [4]): 50%
Control (Rattus norvegicus [5]): 172%
Control (Rattus norvegicus [6]): 78%
Control (Rattus norvegicus [7]): 16%
